Data reported in ChEMBL document CHEMBL1921724, “In search of a cytostatic agent derived from the alkaloid lycorine: synthesis and growth inhibitory properties of lycorine derivatives” (Bioorg Med Chem, 2011).

Test system: not listed separately
Assay: Growth inhibition of pro-apoptotic stimuli-resistant human U373 cells after 72 hrs by MTT assay
Format: functional, U-373MG ATCC
Conditions: U373 MG
How it was run: (§1)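 Cells seeded at 10,000 to 40,000 cells/mL depending on cell type and allowed to attach for 24 h. They were then cultured 72 h with or without compound (untreated control). Living cells were measured by MTT reduction to formazan, read at 570 nm against a 630 nm reference. GI50 was derived from the growth levels.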

SMILES | GI50 [µM]
CC/C=C\C/C=C\C/C=C\C/C=C\C/C=C\C/C=C\CCC(=O)O[C@H]1[C@H]2c3cc4c(cc3CN3CCC(=C[C@@H]1O)[C@H]23)OCO4 | 8
O=C(O[C@H]1[C@H]2c3cc4c(cc3CN3CCC(=C[C@@H]1OC(=O)c1ccccc1)[C@H]23)OCO4)c1ccccc1 | 1
O=C1c2cc3c(cc2[C@@H]2[C@H](O)[C@@H](O)[C@H](O)C4=CCN1[C@H]42)OCO3 | > 100
CCCCCCCCCCCCCCCC(=O)O[C@H]1[C@H]2c3cc4c(cc3CN3CCC(=C[C@@H]1O)[C@H]23)OCO4 | 24
CC(=O)O[C@H]1[C@H]2c3cc4c(cc3CN3CCC(=C[C@@H]1O[Si](C(C)C)(C(C)C)C(C)C)[C@H]23)OCO4 | 15
O=c1c2cc3c(cc2c2cccc4c2n1CC4)OCO3 | 4
CC(=O)Oc1cc2ccn3c(=O)c4cc5c(cc4c(c1)c23)OCO5 | 5
CC(=O)O[C@@H]1[C@@H](OC(C)=O)[C@H](OC(C)=O)[C@@]2(O)CCN3C(=O)c4cc5c(cc4[C@H]1[C@H]32)OCO5 | > 100

Test system: not listed separately
Assay: Growth inhibition of pro-apoptotic stimuli-sensitive human Hs683 cells after 72 hrs by MTT assay
Format: functional
Conditions: Hs 683, 72 h
How it was run: as §1

SMILES | GI50 [µM]
CC/C=C\C/C=C\C/C=C\C/C=C\C/C=C\C/C=C\CCC(=O)O[C@H]1[C@H]2c3cc4c(cc3CN3CCC(=C[C@@H]1O)[C@H]23)OCO4 | 20
O=C(O[C@H]1[C@H]2c3cc4c(cc3CN3CCC(=C[C@@H]1OC(=O)c1ccccc1)[C@H]23)OCO4)c1ccccc1 | 10
O=C1c2cc3c(cc2[C@@H]2[C@H](O)[C@@H](O)[C@H](O)C4=CCN1[C@H]42)OCO3 | > 100
CCCCCCCCCCCCCCCC(=O)O[C@H]1[C@H]2c3cc4c(cc3CN3CCC(=C[C@@H]1O)[C@H]23)OCO4 | 27
CC(=O)O[C@H]1[C@H]2c3cc4c(cc3CN3CCC(=C[C@@H]1O[Si](C(C)C)(C(C)C)C(C)C)[C@H]23)OCO4 | 36
O=c1c2cc3c(cc2c2cccc4c2n1CC4)OCO3 | 14
CC(=O)Oc1cc2ccn3c(=O)c4cc5c(cc4c(c1)c23)OCO5 | 14
CC(=O)O[C@@H]1[C@@H](OC(C)=O)[C@H](OC(C)=O)[C@@]2(O)CCN3C(=O)c4cc5c(cc4[C@H]1[C@H]32)OCO5 | > 100

Test system: A549
Assay: Growth inhibition of pro-apoptotic stimuli-resistant human A549 cells after 72 hrs by MTT assay
Format: functional
Conditions: A549, 72 h
How it was run: as §1

SMILES | GI50 [µM]
CC/C=C\C/C=C\C/C=C\C/C=C\C/C=C\C/C=C\CCC(=O)O[C@H]1[C@H]2c3cc4c(cc3CN3CCC(=C[C@@H]1O)[C@H]23)OCO4 | 15
CCCCCCCCCCCCCCCC(=O)O[C@H]1[C@H]2c3cc4c(cc3CN3CCC(=C[C@@H]1O)[C@H]23)OCO4 | 26
O=c1c2cc3c(cc2c2cccc4c2n1CC4)OCO3 | 24
CC(=O)Oc1cc2ccn3c(=O)c4cc5c(cc4c(c1)c23)OCO5 | 18

Results, then the molecule that gave them:

GI50 [µM] | SMILES
54 | O=C(O[C@H]1[C@H]2c3cc4c(cc3CN3CCC(=C[C@@H]1OC(=O)c1ccccc1)[C@H]23)OCO4)c1ccccc1
> 100 | O=C1c2cc3c(cc2[C@@H]2[C@H](O)[C@@H](O)[C@H](O)C4=CCN1[C@H]42)OCO3
18 | CC(=O)O[C@H]1[C@H]2c3cc4c(cc3CN3CCC(=C[C@@H]1O[Si](C(C)C)(C(C)C)C(C)C)[C@H]23)OCO4
> 100 | CC(=O)O[C@@H]1[C@@H](OC(C)=O)[C@H](OC(C)=O)[C@@]2(O)CCN3C(=O)c4cc5c(cc4[C@H]1[C@H]32)OCO5

Test system: T98G
Assay: Growth inhibition of pro-apoptotic stimuli-resistant human T98G cells after 72 hrs by MTT assay
Format: functional
Conditions: not given
How it was run: as §1

SMILES | GI50 [µM]
CC/C=C\C/C=C\C/C=C\C/C=C\C/C=C\C/C=C\CCC(=O)O[C@H]1[C@H]2c3cc4c(cc3CN3CCC(=C[C@@H]1O)[C@H]23)OCO4 | 3
O=C(O[C@H]1[C@H]2c3cc4c(cc3CN3CCC(=C[C@@H]1OC(=O)c1ccccc1)[C@H]23)OCO4)c1ccccc1 | 54
O=C1c2cc3c(cc2[C@@H]2[C@H](O)[C@@H](O)[C@H](O)C4=CCN1[C@H]42)OCO3 | > 100
CCCCCCCCCCCCCCCC(=O)O[C@H]1[C@H]2c3cc4c(cc3CN3CCC(=C[C@@H]1O)[C@H]23)OCO4 | 7
CC(=O)O[C@H]1[C@H]2c3cc4c(cc3CN3CCC(=C[C@@H]1O[Si](C(C)C)(C(C)C)C(C)C)[C@H]23)OCO4 | 6
O=c1c2cc3c(cc2c2cccc4c2n1CC4)OCO3 | 24
CC(=O)Oc1cc2ccn3c(=O)c4cc5c(cc4c(c1)c23)OCO5 | 18
CC(=O)O[C@@H]1[C@@H](OC(C)=O)[C@H](OC(C)=O)[C@@]2(O)CCN3C(=O)c4cc5c(cc4[C@H]1[C@H]32)OCO5 | > 100

Test system: B16-F10
Assay: Growth inhibition of pro-apoptotic stimuli-sensitive mouse B16F10 cells after 72 hrs by MTT assay
Format: functional
Conditions: B16-F10, 72 h
How it was run: as §1

SMILES | GI50 [µM]
CC/C=C\C/C=C\C/C=C\C/C=C\C/C=C\C/C=C\CCC(=O)O[C@H]1[C@H]2c3cc4c(cc3CN3CCC(=C[C@@H]1O)[C@H]23)OCO4 | 18
CCCCCCCCCCCCCCCC(=O)O[C@H]1[C@H]2c3cc4c(cc3CN3CCC(=C[C@@H]1O)[C@H]23)OCO4 | 28
O=c1c2cc3c(cc2c2cccc4c2n1CC4)OCO3 | 8
CC(=O)Oc1cc2ccn3c(=O)c4cc5c(cc4c(c1)c23)OCO5 | 5

Further lines, results first:

GI50 [µM] | SMILES
24 | O=C(O[C@H]1[C@H]2c3cc4c(cc3CN3CCC(=C[C@@H]1OC(=O)c1ccccc1)[C@H]23)OCO4)c1ccccc1
> 100 | O=C1c2cc3c(cc2[C@@H]2[C@H](O)[C@@H](O)[C@H](O)C4=CCN1[C@H]42)OCO3
30 | CC(=O)O[C@H]1[C@H]2c3cc4c(cc3CN3CCC(=C[C@@H]1O[Si](C(C)C)(C(C)C)C(C)C)[C@H]23)OCO4
> 100 | CC(=O)O[C@@H]1[C@@H](OC(C)=O)[C@H](OC(C)=O)[C@@]2(O)CCN3C(=O)c4cc5c(cc4[C@H]1[C@H]32)OCO5

Test system: MCF7
Assay: Growth inhibition of human MCF7 cells after 72 hrs by MTT assay
Format: functional
Conditions: MCF7, 72 h

SMILES | GI50 [µM]
CC/C=C\C/C=C\C/C=C\C/C=C\C/C=C\C/C=C\CCC(=O)O[C@H]1[C@H]2c3cc4c(cc3CN3CCC(=C[C@@H]1O)[C@H]23)OCO4 | 21
CCCCCCCCCCCCCCCC(=O)O[C@H]1[C@H]2c3cc4c(cc3CN3CCC(=C[C@@H]1O)[C@H]23)OCO4 | 32
O=c1c2cc3c(cc2c2cccc4c2n1CC4)OCO3 | 16
CC(=O)Oc1cc2ccn3c(=O)c4cc5c(cc4c(c1)c23)OCO5 | 7

Results, then the molecule that gave them:

GI50 [µM] | SMILES
20 | O=C(O[C@H]1[C@H]2c3cc4c(cc3CN3CCC(=C[C@@H]1OC(=O)c1ccccc1)[C@H]23)OCO4)c1ccccc1
> 100 | O=C1c2cc3c(cc2[C@@H]2[C@H](O)[C@@H](O)[C@H](O)C4=CCN1[C@H]42)OCO3
27 | CC(=O)O[C@H]1[C@H]2c3cc4c(cc3CN3CCC(=C[C@@H]1O[Si](C(C)C)(C(C)C)C(C)C)[C@H]23)OCO4
> 100 | CC(=O)O[C@@H]1[C@@H](OC(C)=O)[C@H](OC(C)=O)[C@@]2(O)CCN3C(=O)c4cc5c(cc4[C@H]1[C@H]32)OCO5

Test system: SK-MEL-28
Assay: Growth inhibition of pro-apoptotic stimuli-resistant human SK-MEL-28 cells after 72 hrs by MTT assay
Format: functional
Conditions: SK-MEL-28, 72 h
How it was run: as §1

SMILES | GI50 [µM]
CC/C=C\C/C=C\C/C=C\C/C=C\C/C=C\C/C=C\CCC(=O)O[C@H]1[C@H]2c3cc4c(cc3CN3CCC(=C[C@@H]1O)[C@H]23)OCO4 | 25
CCCCCCCCCCCCCCCC(=O)O[C@H]1[C@H]2c3cc4c(cc3CN3CCC(=C[C@@H]1O)[C@H]23)OCO4 | 35
O=c1c2cc3c(cc2c2cccc4c2n1CC4)OCO3 | 33
CC(=O)Oc1cc2ccn3c(=O)c4cc5c(cc4c(c1)c23)OCO5 | 21

Continued, values first:

GI50 [µM] | SMILES
29 | O=C(O[C@H]1[C@H]2c3cc4c(cc3CN3CCC(=C[C@@H]1OC(=O)c1ccccc1)[C@H]23)OCO4)c1ccccc1
> 100 | O=C1c2cc3c(cc2[C@@H]2[C@H](O)[C@@H](O)[C@H](O)C4=CCN1[C@H]42)OCO3
34 | CC(=O)O[C@H]1[C@H]2c3cc4c(cc3CN3CCC(=C[C@@H]1O[Si](C(C)C)(C(C)C)C(C)C)[C@H]23)OCO4
> 100 | CC(=O)O[C@@H]1[C@@H](OC(C)=O)[C@H](OC(C)=O)[C@@]2(O)CCN3C(=O)c4cc5c(cc4[C@H]1[C@H]32)OCO5

Test system: not listed separately
Assay: Chemical stability of the compound at pH 5 to 7.4
Format: physicochemical
Conditions: buffer

SMILES | Stability [days]
CC/C=C\C/C=C\C/C=C\C/C=C\C/C=C\C/C=C\CCC(=O)O[C@H]1[C@H]2c3cc4c(cc3CN3CCC(=C[C@@H]1O)[C@H]23)OCO4 | 3
CCCCCCCCCCCCCCCC(=O)O[C@H]1[C@H]2c3cc4c(cc3CN3CCC(=C[C@@H]1O)[C@H]23)OCO4 | 3

Test system: PC-3
Assay: Growth inhibition of human PC3 cells after 72 hrs by MTT assay
Format: functional
Conditions: PC-3, 72 h

SMILES | GI50 [µM]
CC/C=C\C/C=C\C/C=C\C/C=C\C/C=C\C/C=C\CCC(=O)O[C@H]1[C@H]2c3cc4c(cc3CN3CCC(=C[C@@H]1O)[C@H]23)OCO4 | 19
CCCCCCCCCCCCCCCC(=O)O[C@H]1[C@H]2c3cc4c(cc3CN3CCC(=C[C@@H]1O)[C@H]23)OCO4 | 29
O=c1c2cc3c(cc2c2cccc4c2n1CC4)OCO3 | 38
CC(=O)Oc1cc2ccn3c(=O)c4cc5c(cc4c(c1)c23)OCO5 | 21

The next lines start with the values.

GI50 [µM] | SMILES
11 | O=C(O[C@H]1[C@H]2c3cc4c(cc3CN3CCC(=C[C@@H]1OC(=O)c1ccccc1)[C@H]23)OCO4)c1ccccc1
> 100 | O=C1c2cc3c(cc2[C@@H]2[C@H](O)[C@@H](O)[C@H](O)C4=CCN1[C@H]42)OCO3
26 | CC(=O)O[C@H]1[C@H]2c3cc4c(cc3CN3CCC(=C[C@@H]1O[Si](C(C)C)(C(C)C)C(C)C)[C@H]23)OCO4
> 100 | CC(=O)O[C@@H]1[C@@H](OC(C)=O)[C@H](OC(C)=O)[C@@]2(O)CCN3C(=O)c4cc5c(cc4[C@H]1[C@H]32)OCO5
